# Activity calls are given as the source filed them. The calls are words filed in the database; no cut-off is given here.
# Assays:
# [1] = target: Tyrosine-protein kinase ABL1 (Homo sapiens, UniProt P00519); assay: Binding affinity to wild-type human non-phosphorylated ABL1 (S229 to K512 residues) expressed in mammalian expression system assessed as residual binding level at 1 uM by Kinomescan method relative to control
# Summary of the method: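 Single-concentration KINOMEscan (DiscoverX) binding screen at 1 μM against a panel of 468 purified kinases and mutants. The read-out is binding relative to control.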
# [2] = target: Mitotic checkpoint serine/threonine-protein kinase BUB1 (Homo sapiens) (UniProt O43683); assay: Binding affinity to wild-type human partial length BUB1 (Q724 to K1085 residues) expressed in mammalian expression system assessed as residual binding level at 1 uM by Kinomescan method relative to control
# [3] = target: Cyclin-dependent kinase 4 (Homo sapiens) (UniProt P11802); assay: Binding affinity to wild-type human full length CDK4 (M1 to E303 residues) expressed in mammalian expression system assessed as residual binding level at 1 uM by Kinomescan method relative to control
# Summary of the method: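 Single-concentration (1 μM) competition-binding screen run by KINOMEscan against a panel of 468 purified kinases and mutants. The read-out is the relative binding activity of the test compound to each kinase.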
# [4] = target: Dual specificity protein kinase CLK2 (Homo sapiens) (UniProt P49760); assay: Binding affinity to wild-type human partial length CLK2 (D144 to R498 residues) expressed in bacterial expression system assessed as residual binding level at 1 uM by Kinomescan method relative to control
# Summary of the method: (§1)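 Kinome-wide competition binding screen against a panel of 468 purified kinases/mutants, with the test compound at a single concentration of 1 μM. Read-out is the relative binding activity of each kinase in the presence of compound.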
# [5] = target: Serine/threonine-protein kinase DCLK1 (Homo sapiens) (UniProt O15075); assay: Binding affinity to wild-type human partial length DCAMKL1 (L270 to A662 residues) expressed in mammalian expression system assessed as residual binding level at 1 uM by Kinomescan method relative to control; summary of the method: as §1
# [6] = target: Serine/threonine-protein kinase DCLK2 (Homo sapiens) (UniProt Q8N568); assay: Binding affinity to wild-type human partial length DCAMKL2 (K273 to V664 residues) expressed in bacterial expression system assessed as residual binding level at 1 uM by Kinomescan method relative to control
# [7] = target: Ephrin type-B receptor 3 (Homo sapiens) (UniProt P54753); assay: Binding affinity to wild-type human partial length EPHB3 (Q599 to T928 residues) expressed in bacterial expression system assessed as residual binding level at 1 uM by Kinomescan method relative to control; summary of the method: as §1
# [8] = target: Mitogen-activated protein kinase 15 (Homo sapiens) (UniProt Q8TD08); assay: Binding affinity to wild-type human partial length ERK8 (M1 to P437 residues) expressed in bacterial expression system assessed as residual binding level at 1 uM by Kinomescan method relative to control
# [9] = target: Serine/threonine-protein kinase LATS1 (Homo sapiens) (UniProt O95835); assay: Binding affinity to wild-type human partial length LATS1 (Q678 to V1130 residues) expressed in bacterial expression system assessed as residual binding level at 1 uM by Kinomescan method relative to control
# [10] = target: Mitogen-activated protein kinase kinase kinase 2 (Homo sapiens) (UniProt Q9Y2U5); assay: Binding affinity to wild-type human partial length MAP3K2 (S315 to H619 residues) expressed in mammalian expression system assessed as residual binding level at 1 uM by Kinomescan method relative to control
# [11] = target: Mitogen-activated protein kinase kinase kinase 4 (Homo sapiens) (UniProt Q9Y6R4); assay: Binding affinity to wild-type human partial length MAP3K4 (G1319 to E1608 residues) expressed in bacterial expression system assessed as residual binding level at 1 uM by Kinomescan method relative to control
# [12] = target: Myosin-IIIb (Homo sapiens) (UniProt Q8WXR4); assay: Binding affinity to wild-type human partial length MYO3B (M1 to D357 residues) expressed in bacterial expression system assessed as residual binding level at 1 uM by Kinomescan method relative to control
# [13] = target: Serine/threonine-protein kinase Nek1 (Homo sapiens) (UniProt Q96PY6); assay: Binding affinity to wild-type human partial length NEK1 (M1 to K278 residues) expressed in bacterial expression system assessed as residual binding level at 1 uM by Kinomescan method relative to control
# [14] = target: Serine/threonine-protein kinase Nek2 (Homo sapiens) (UniProt P51955); assay: Binding affinity to wild-type human partial length NEK2 (M1 to K309 residues) expressed in bacterial expression system assessed as residual binding level at 1 uM by Kinomescan method relative to control
# Summary of the method: (§2)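 KINOMEscan competition binding against a panel of 468 purified kinases/mutants, compound tested at 1 μM; readout is relative binding activity versus control.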
# [15] = target: Phosphatidylinositol 5-phosphate 4-kinase type-2 gamma (Homo sapiens) (UniProt Q8TBX8); assay: Binding affinity to wild-type human partial length PIP5K2C (M1 to A421 residues) expressed in mammalian expression system assessed as residual binding level at 1 uM by Kinomescan method relative to control; summary of the method: as §2
# [16] = target: Serine/threonine-protein kinase PLK1 (Homo sapiens) (UniProt P53350); assay: Binding affinity to wild-type human partial length PLK1 (A33 to F325 residues) expressed in mammalian expression system assessed as residual binding level at 1 uM by Kinomescan method relative to control
# [17] = target: Serine/threonine-protein kinase D3 (Homo sapiens) (UniProt O94806); assay: Binding affinity to wild-type human partial length PRKD3 (S543 to E863 residues) expressed in bacterial expression system assessed as residual binding level at 1 uM by Kinomescan method relative to control
# [18] = target: Receptor-interacting serine/threonine-protein kinase 4 (Homo sapiens) (UniProt P57078); assay: Binding affinity to wild-type human partial length RIPK4 (M1 to V303 residues) expressed in mammalian expression system assessed as residual binding level at 1 uM by Kinomescan method relative to control
# [19] = target: Ribosomal protein S6 kinase alpha-1 (Homo sapiens) (UniProt Q15418); assay: Binding affinity to wild-type human partial length N-terminal RSK1 Kinase domain 1 (M1 to E388 residues) expressed in bacterial expression system assessed as residual binding level at 1 uM by Kinomescan method relative to control
# [20] = target: Non-receptor tyrosine-protein kinase TNK1 (Homo sapiens) (UniProt Q13470); assay: Binding affinity to wild-type human full length TNK1 (M1 to P661 residues) expressed in bacterial expression system assessed as residual binding level at 1 uM by Kinomescan method relative to control
# Summary of the method: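 KINOMEscan competition binding against 468 purified kinases/mutants, test compound at 1 µM; residual binding relative to control.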
# [21] = Half life in Sprague-Dawley rat at 10 mg/kg, po; assay type: ADME, organism-based; conditions: in vivo
# NCI-H1703 = assay: Induction of apoptosis in human NCI-H1703 cells assessed as cleaved caspase3 expression level at 0.3 to 10 uM after 72 hrs by Western blot analysis; assay type: functional, cell-based
# Summary of the method: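 Cells exposed to compound or DMSO for the stated periods, then lysed and immunoblotted for PARP and caspase-3 cleavage, with β-actin as loading control. NCI-H1703 stimulation used PDGF AA at 100 ng/mL.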
# Mitogen-activated protein kinase kinase kinase 4 (Homo sapiens), sequence (Q9Y6R4 whole entry, the tested form may be a part): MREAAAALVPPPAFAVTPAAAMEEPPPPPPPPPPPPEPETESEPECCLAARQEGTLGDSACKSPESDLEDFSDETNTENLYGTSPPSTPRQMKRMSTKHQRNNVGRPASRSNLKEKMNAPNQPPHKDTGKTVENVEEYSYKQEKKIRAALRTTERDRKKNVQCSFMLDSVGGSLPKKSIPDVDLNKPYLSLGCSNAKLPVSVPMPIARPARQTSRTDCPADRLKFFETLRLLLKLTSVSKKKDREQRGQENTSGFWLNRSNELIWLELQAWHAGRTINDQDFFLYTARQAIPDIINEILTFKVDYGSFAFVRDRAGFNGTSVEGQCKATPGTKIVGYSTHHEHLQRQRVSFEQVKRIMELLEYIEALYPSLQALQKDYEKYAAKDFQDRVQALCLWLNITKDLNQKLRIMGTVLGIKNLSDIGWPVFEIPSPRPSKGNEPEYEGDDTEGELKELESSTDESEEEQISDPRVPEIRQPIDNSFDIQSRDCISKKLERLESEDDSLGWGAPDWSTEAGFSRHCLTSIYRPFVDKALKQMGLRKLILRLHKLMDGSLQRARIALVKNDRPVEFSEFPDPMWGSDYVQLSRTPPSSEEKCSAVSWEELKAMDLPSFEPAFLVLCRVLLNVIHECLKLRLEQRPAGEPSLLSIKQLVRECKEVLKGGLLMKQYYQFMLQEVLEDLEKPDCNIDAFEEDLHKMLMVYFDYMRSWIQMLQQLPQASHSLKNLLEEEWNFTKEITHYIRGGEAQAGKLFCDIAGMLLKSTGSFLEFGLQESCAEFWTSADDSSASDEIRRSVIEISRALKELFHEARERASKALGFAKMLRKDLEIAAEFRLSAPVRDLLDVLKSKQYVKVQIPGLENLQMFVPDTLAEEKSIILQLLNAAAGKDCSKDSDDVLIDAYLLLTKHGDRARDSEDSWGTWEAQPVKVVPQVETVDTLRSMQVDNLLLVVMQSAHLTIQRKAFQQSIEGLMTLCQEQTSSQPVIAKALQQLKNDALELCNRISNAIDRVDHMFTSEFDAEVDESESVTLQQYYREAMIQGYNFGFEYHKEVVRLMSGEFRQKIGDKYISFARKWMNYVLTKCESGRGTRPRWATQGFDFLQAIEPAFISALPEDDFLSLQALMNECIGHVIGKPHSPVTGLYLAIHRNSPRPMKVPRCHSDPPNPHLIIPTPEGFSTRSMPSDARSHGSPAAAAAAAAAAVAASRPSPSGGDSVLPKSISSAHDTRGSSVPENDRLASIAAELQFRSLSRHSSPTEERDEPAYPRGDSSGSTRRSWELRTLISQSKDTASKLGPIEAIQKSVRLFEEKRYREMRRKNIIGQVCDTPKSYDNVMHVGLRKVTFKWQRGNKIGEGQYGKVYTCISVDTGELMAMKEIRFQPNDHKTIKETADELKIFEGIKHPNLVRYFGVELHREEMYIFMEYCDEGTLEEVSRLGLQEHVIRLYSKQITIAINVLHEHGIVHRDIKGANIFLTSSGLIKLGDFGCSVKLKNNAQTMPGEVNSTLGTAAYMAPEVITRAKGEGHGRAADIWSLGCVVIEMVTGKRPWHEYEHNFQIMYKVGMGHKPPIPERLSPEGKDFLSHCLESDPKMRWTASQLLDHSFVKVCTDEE
# Serine/threonine-protein kinase Nek1 (Homo sapiens), sequence (Q96PY6 whole entry, the tested form may be a part): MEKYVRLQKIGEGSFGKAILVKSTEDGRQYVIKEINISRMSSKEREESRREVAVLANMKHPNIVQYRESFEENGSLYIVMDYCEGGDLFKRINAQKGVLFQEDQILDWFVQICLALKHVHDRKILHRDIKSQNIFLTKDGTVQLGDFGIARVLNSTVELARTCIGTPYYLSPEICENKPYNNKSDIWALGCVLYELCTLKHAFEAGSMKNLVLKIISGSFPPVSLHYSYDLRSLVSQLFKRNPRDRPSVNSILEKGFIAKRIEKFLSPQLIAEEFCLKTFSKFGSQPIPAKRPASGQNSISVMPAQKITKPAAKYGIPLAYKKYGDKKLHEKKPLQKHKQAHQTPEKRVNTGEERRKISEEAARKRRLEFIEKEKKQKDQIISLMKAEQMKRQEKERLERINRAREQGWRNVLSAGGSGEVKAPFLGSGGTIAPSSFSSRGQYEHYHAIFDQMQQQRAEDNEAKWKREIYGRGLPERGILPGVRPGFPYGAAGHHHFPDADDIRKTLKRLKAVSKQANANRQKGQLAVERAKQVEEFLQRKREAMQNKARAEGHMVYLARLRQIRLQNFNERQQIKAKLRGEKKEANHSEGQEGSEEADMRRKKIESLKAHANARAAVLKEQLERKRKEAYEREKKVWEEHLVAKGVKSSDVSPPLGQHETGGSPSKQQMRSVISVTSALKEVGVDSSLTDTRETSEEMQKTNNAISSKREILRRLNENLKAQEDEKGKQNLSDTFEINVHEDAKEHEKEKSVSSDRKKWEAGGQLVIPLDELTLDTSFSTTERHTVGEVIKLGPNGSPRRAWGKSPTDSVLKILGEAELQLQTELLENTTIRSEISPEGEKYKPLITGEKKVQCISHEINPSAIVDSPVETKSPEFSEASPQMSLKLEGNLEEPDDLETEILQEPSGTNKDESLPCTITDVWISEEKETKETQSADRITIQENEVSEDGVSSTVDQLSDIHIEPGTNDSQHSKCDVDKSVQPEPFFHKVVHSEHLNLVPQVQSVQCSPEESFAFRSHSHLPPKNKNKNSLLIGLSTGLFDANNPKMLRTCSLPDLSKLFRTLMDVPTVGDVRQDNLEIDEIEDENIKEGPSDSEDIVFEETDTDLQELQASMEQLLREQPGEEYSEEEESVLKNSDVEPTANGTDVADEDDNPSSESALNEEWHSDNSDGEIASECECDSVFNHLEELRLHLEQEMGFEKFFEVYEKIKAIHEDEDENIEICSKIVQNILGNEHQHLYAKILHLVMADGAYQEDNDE
# Serine/threonine-protein kinase D3 (Homo sapiens), sequence (O94806 whole entry, the tested form may be a part): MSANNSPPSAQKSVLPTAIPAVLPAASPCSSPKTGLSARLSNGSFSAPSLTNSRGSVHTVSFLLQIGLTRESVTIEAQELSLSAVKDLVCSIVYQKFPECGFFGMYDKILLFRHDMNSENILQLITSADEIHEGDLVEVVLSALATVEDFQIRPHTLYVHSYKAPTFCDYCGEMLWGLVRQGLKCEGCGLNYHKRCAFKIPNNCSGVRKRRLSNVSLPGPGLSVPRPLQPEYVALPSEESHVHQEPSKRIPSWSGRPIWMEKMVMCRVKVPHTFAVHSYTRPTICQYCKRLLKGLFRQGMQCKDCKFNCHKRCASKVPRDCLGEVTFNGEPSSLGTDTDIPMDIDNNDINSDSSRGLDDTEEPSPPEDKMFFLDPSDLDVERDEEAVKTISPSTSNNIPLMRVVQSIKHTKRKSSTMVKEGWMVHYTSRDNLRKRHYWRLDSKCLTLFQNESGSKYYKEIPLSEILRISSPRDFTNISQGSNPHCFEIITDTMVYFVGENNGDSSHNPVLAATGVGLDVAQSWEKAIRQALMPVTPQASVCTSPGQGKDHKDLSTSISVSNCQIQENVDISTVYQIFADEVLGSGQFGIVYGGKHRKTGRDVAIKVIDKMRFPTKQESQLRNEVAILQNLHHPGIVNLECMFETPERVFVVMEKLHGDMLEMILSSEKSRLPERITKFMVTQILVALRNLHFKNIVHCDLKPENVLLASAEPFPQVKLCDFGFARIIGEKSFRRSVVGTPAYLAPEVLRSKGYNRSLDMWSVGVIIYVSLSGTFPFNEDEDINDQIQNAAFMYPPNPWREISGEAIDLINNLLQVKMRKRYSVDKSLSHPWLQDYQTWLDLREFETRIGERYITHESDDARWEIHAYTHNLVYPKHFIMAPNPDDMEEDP
# Serine/threonine-protein kinase Nek2 (Homo sapiens), sequence (P51955 whole entry, the tested form may be a part): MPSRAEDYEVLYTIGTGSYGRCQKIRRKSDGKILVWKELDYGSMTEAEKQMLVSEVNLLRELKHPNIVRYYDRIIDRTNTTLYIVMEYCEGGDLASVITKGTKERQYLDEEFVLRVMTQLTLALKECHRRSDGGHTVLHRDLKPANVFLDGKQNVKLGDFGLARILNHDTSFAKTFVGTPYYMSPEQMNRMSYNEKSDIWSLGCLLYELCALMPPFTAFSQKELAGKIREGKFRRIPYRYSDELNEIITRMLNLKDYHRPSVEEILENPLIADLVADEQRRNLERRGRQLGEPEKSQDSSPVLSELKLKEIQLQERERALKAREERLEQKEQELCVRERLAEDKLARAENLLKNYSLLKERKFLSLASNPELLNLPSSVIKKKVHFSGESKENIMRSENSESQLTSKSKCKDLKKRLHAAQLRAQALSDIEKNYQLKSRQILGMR
# Dual specificity protein kinase CLK2 (Homo sapiens), sequence (P49760 whole entry, looked up, the tested form may be a part): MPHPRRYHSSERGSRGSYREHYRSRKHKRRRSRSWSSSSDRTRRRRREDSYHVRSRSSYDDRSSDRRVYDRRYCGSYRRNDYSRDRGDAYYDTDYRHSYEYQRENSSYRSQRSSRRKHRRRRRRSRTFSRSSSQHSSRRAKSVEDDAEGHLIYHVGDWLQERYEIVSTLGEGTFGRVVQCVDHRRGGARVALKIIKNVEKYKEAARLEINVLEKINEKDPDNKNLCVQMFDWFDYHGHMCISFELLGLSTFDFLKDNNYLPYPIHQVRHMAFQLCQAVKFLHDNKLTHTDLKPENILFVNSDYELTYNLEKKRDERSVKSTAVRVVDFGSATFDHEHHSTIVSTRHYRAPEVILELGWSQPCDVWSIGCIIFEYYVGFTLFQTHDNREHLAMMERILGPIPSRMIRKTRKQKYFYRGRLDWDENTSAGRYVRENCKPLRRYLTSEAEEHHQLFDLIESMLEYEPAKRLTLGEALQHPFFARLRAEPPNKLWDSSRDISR
# Cyclin-dependent kinase 4 (Homo sapiens), sequence (P11802 whole entry, the tested form may be a part): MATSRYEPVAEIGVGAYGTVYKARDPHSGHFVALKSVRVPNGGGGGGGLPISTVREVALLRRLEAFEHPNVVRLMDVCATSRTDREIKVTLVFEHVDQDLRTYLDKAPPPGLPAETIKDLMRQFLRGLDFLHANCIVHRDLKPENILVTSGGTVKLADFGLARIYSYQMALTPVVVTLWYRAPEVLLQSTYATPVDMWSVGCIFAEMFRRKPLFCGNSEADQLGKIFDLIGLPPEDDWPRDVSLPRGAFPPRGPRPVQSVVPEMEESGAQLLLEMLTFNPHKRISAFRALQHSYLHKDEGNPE
compound,measurement,setting,value
Cc1ccc(NC(=O)c2ccc(CN(CCN(C)C)C(=O)c3cccnc3)cc2)cc1Nc1nccc(-c2cccnc2)n1,Activity,[1],4.9%
same,Activity,[2],100%
same,Activity,[3],100%
same,Activity,[4],73%
same,Activity,[5],78%
same,Activity,[6],96%
same,Activity,[7],94%
same,Activity,[8],71%
same,Activity,[9],98%
same,Activity,[10],100%
same,Activity,[11],90%
same,Activity,[12],97%
same,Activity,[13],100%
same,Activity,[14],91%
same,Activity,[15],37%
same,Activity,[16],100%
same,Activity,[17],100%
same,Activity,[18],97%
same,Activity,[19],99%
same,Activity,[20],87%
same,half-life,[21],2.03 h
same,Activity,NCI-H1703,inactive
